Experimental data from different studies.
Protocols differ between the studies behind these lines. pIC50: −log10 of the molar value.
Action: inhibitor
VCP: Transitional endoplasmic reticulum ATPase (VCP, Homo sapiens, UniProt P55072)
P4HB: Protein disulfide-isomerase (P4HB, Homo sapiens, UniProt P07237)
BLK: Tyrosine-protein kinase Blk (BLK, Homo sapiens, UniProt P51451)
SLCO1B3: Solute carrier organic anion transporter family member 1B3 (SLCO1B3, Homo sapiens, UniProt Q9NPD5)
HDAC4: Histone deacetylase 4 (HDAC4, Homo sapiens, UniProt P56524)
SLCO1B3 M233I: Solute carrier organic anion transporter family member 1B3 (SLCO1B3, Homo sapiens, UniProt Q9NPD5, M233I)

Oc1ccc(-c2nc(-c3ccncc3)c(-c3ccc(F)cc3)[nH]2)cc1 — pIC50 (Tau-tubulin kinase 2 (TTBK2, Homo sapiens, UniProt Q6IQ55); enzyme activity): 5.44
CONC(=O)c1c(C)n(-c2nc3c(c(NCc4ccccc4)n2)CCCN3)c2ccccc12 — pIC50 (VCP; enzyme activity; ADP detection): 5.78
O=C(OC[C@H]1O[C@@H](OC(=O)c2cc(O)c(O)c(O)c2)[C@H](OC(=O)c2cc(O)c(O)c(O)c2)[C@@H](OC(=O)c2cc(O)c(O)c(O)c2)[C@@H]1OC(=O)c1cc(O)c(O)c(O)c1)c1cc(O)c(O)c(O)c1 — pIC50 (P4HB; enzyme activity; fluorescence): 5.54
CC(C)(/C=C(\C#N)C(=O)N1CCC[C@@H](n2nc(-c3ccc(Oc4ccccc4)cc3F)c3c(N)ncnc32)C1)N1CCN(C2COC2)CC1 — pIC50 (BLK; enzyme activity): 9.42
CC(C)n1c(/C=C/C(O)CC(O)CC(=O)O)c(-c2ccc(F)cc2)c2ccccc21 (centres unmarked) — pIC50 (SLCO1B3; transporter uptake; radiometric; 2 min): 6.96
CCN(CCO)CCCC(C)Nc1ccnc2cc(Cl)ccc12 (centres unmarked) — pIC50 (Procathepsin L (CTSL, Homo sapiens, UniProt P07711); enzyme activity; fluorescence): 3.63
COc1ccc(N(Cc2csc(-c3ccccc3)n2)C(=O)CCCCCC(=O)NO)cc1 — pIC50 (HDAC4; enzyme activity): < 5.00
CCc1oc2ccccc2c1C(=O)c1cc(Br)c(O)c(Br)c1 — pIC50 (SLCO1B3; transporter uptake; radiometric; oocytes): 4.60
Cc1cc2c(C(N)=O)cccc2n1-c1nc2c(c(NCc3cccnc3)n1)CCCN2 — pIC50 (VCP; enzyme activity; ADP detection): 6.94
C=CC(=O)Nc1cccc(Oc2nc(Nc3ccc(N4CCN(C)CC4)cc3)nc3ccoc23)c1 — pIC50 (BLK; enzyme activity): > 9.60
COc1cccc2c1C(=O)c1c(O)c3c(c(O)c1C2=O)C[C@@](O)(C(=O)CO)C[C@@H]3O[C@H]1C[C@H](N)[C@H](O)[C@H](C)O1 — pIC50 (SLCO1B3 M233I; transporter uptake; radiometric; 2 min): < 4.00
CC#CC(=O)N1CC[C@@H](n2c(=O)n(-c3ccc(Oc4ccccc4)cc3)c3c(N)ncnc32)C1 — pIC50 (BLK; enzyme activity): 6.10
COc1ccc(N(Cc2csc(-c3ccc(C)cc3)n2)C(=O)CCCCCC(=O)NO)cc1 — pIC50 (HDAC4; enzyme activity): < 5.00
Nc1cnccc1Nc1ccc(Cl)c(Cl)c1 — pIC50 (G/T mismatch-specific thymine DNA glycosylase (TDG, Homo sapiens, UniProt Q13569); enzyme activity): < 4.00
CCc1oc2cc(F)ccc2c1C(=O)c1cc(Br)c(O)c(Br)c1 — pIC50 (Solute carrier family 2, facilitated glucose transporter member 9 (SLC2A9, Homo sapiens, UniProt Q9NRM0); transporter uptake; oocytes): 4.52
O=C1C[C@@H](c2ccccc2)Oc2cc(O)cc(O)c21 — pIC50 (P4HB; enzyme activity; fluorescence): < 3.30
CC(=O)O[C@H]1C(=O)[C@@]2(C)[C@H]([C@H](OC(=O)c3ccccc3)[C@]3(O)C[C@H](OC(=O)[C@H](O)[C@@H](NC(=O)c4ccccc4)c4ccccc4)C(C)=C1C3(C)C)[C@]1(OC(C)=O)CO[C@@H]1C[C@@H]2O — pIC50 (SLCO1B3 M233I; transporter uptake; radiometric; 2 min): < 4.00
Cc1cc2c(C(N)=O)cccc2n1-c1nc2c(c(NCc3ccccc3O)n1)CCCN2 — pIC50 (VCP; enzyme activity; ADP detection): 7.28
CN(Cc1cnc2nc(N)nc(N)c2n1)c1ccc(C(=O)N[C@@H](CCC(=O)O)C(=O)O)cc1 — pIC50 (Solute carrier organic anion transporter family member 1B3 (SLCO1B3, Homo sapiens, UniProt Q9NPD5, S112A); transporter uptake; radiometric; 2 min): < 4.00
O=C(O[C@@H]1Cc2c(O)cc(O)cc2O[C@@H]1c1ccc(O)c(O)c1)c1cc(O)c(O)c(O)c1 — pIC50 (P4HB; enzyme activity; fluorescence): < 3.30
Cc1cc2c(C(N)=O)cccc2n1-c1nc(NCc2ccccc2)c2c(n1)NC(C)CC2 (centres unmarked) — pIC50 (VCP; enzyme activity; ADP detection): 7.41
N=C(N)c1ccc(OCCCCCOc2ccc(C(=N)N)cc2)cc1 — pIC50 (Coagulation factor XIII A chain (F13A1, Homo sapiens, UniProt P00488); enzyme activity; fluorescence): < 4.30
Cc1cc2c(C(N)=O)nccc2n1-c1nc2c(c(NCc3ccccc3)n1)CCCN2 — pIC50 (VCP; enzyme activity; ADP detection): 6.92
O=C(O[C@@H]1[C@@H](O)[C@H](Oc2cc(O)c3c(c2)O[C@H](c2ccccc2)CC3=O)O[C@@H]2COC(=O)c3cc(O)c(O)c(O)c3-c3c(cc(O)c(O)c3O)C(=O)O[C@@H]12)c1cc(O)c(O)c(O)c1 — pIC50 (P4HB; enzyme activity; fluorescence): 5.82
O=C(NO)c1ccc(Cn2cnc3c(Nc4ccc(Cl)cc4)ncnc32)cc1 — pIC50 (HDAC4; enzyme activity): 5.51
Cc1c(C(N)=O)c2ccccc2n1-c1nc2c(c(NCc3ccccc3)n1)CCCN2 — pIC50 (VCP; enzyme activity; ADP detection): 6.41
